From PubChem BioAssay AID2052 (NMMLSC, 2009) come the findings set out here.

Out of some 330,000 compounds screened, about 220 (0.067%) were called active.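 The calls were made as follows: active = response, share of CD8 T cells binding vesicles, and their 90th percentile fluorescence all below set limits (cut at about 80% in these data, passing the limit was not always enough); inactive = the rest, inconclusive results apart.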 The sample as a whole holds a higher share of actives than the screen did.

The nature of this experiment: murine CD8 T cell vesicle adhesion modulation – mouse 2C CD8+ T cells, flow cytometry, primary screen (AID 2052).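 As to double positive events: binding gate set so that unloaded-vesicle control wells show 10% double positive cells.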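 As to response (vesicle binding): values below 100% mean blocked vesicle binding to the CD8+ T cells.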 Conditions: 2C CD8+ T cell-vesicle binding, at 7 µM, stronger effect = lower value; double positive events: measured here: CD8+ vesicle-bound cell fraction. A digest of the protocol: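 Also added: QL9-peptide-loaded Drosophila micro-vesicles bearing Ld, ICAM-1 and B7-1; Test system: purified 2C TCR transgenic mouse naive CD8+ T cells; Measured by: cytometric PE anti-B7-1 and Alexa647 anti-CD8 signals after 1% paraformaldehyde fixation; Timing: binding step 1.5 h, 37 °C, antibody labelling 20 min, ice.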
(Flow cytometry measures light scatter and fluorescence of single cells or particles in a stream.)
On to `Nc1ccc(OCC(O)C[n+]2ccc(CCS(=O)(=O)[O-])cc2)cc1` (configuration not stated), for which the double positive events was found to be 20.9% and the response (vesicle binding) is 319% (inactive).
The like results for `COC(=O)C(C(=O)Nc1cccc(C)n1)C1CCCCCC1` (configuration not stated) were, in that order, 44.3% and 158% (inactive).
With `Cc1ccc(-n2nc3c(c2NC(=O)CCC2CCCCC2)CS(=O)C3)cc1` (configuration not stated), the double positive events is 41.6% and the response (vesicle binding) was 834% (inactive).
As for `CC(/C=C/C1(O)C(C)CC(=O)CC1(C)C)OC1OC(CO)C(O)C(O)C1O` (configuration not stated), the double positive events came out at 38.7% and the response (vesicle binding) is 185% (inactive).
Consider `CCCc1c(C(=O)Nc2ccc(F)cc2)cnn1-c1ccccc1`, for which the double positive events amounted to 19.3% and the response (vesicle binding) was 479% (inactive).
On to `O=C(COc1ccccc1)Nc1ccc(N2CCN(C(=O)c3cccs3)CC2)cc1`, for which the double positive events was 4.1% and the response (vesicle binding) was 606% (inactive).
The corresponding values for `CCOC(=O)c1cccc(NC(=O)C2CCCN(S(=O)(=O)c3cnc[nH]3)C2)c1` (configuration not stated) are 47.8% and 586% (inactive).
`Cc1c(NC(=O)CN2C(=O)C(=O)N(Cc3ccccc3)C2=O)c(=O)n(-c2ccccc2)n1C`: the double positive events came to 54.7% and the response (vesicle binding) is 606% (inactive).
In the case of `COP1(=O)C[C@@H](O)[C@@H](O)[C@@H](COCc2ccccc2)O1` (some centres not stated), the double positive events was 21.9% and the response (vesicle binding) was 504% (inactive).
The corresponding values for `O=C(c1ccccc1)c1ccc2nc(N3CCCCC3)c3nncn3c2c1` are 4.3% and 87.7% (inactive).
In the case of `CCCCCC1CCC(c2nnc(SCC(C)=O)o2)CC1` (configuration not stated), the double positive events was 19.4% and the response (vesicle binding) was 214% (inactive).
The like results for `Cc1cc(Cl)ccc1C(=O)C1CCCN(C(=O)CCN2CCCO2)C1` (configuration not stated) were, in that order, 23.8% and 257% (inactive).
As for `CCc1cc(CNC(=O)CC2C(=O)NCCN2Cc2ccccc2C(F)(F)F)on1` (configuration not stated), the double positive events was found to be 21.1% and the response (vesicle binding) was 297% (inactive).
The like results for `COc1ccc(C2=Nn3c(nnc3-c3ccccc3OC)SC2)cc1OC1CCCC1` were, in that order, 2.5% and 196% (inactive).
Turning to `COc1ccccc1C(=O)Nc1ccnn1C1CCN(C(=O)C(C)(C)C)CC1`, the double positive events is 51.4% and the response (vesicle binding) was 266% (inactive).
Turning to `O=C(Nc1cccn(Cc2c(Cl)cccc2Cl)c1=O)c1ccc(Cl)cc1`, the double positive events was 24.7% and the response (vesicle binding) is 379% (inactive).
The corresponding values for `NC(=O)C[C@@H]1NC(=O)CNC(=O)c2cc([N+](=O)[O-])cc(I)c2NCCC(C(N)=O)NC1=O` (some centres not stated) are 24.2% and 474% (inactive).
Take `CCCCCCCC(=O)OC(CN1CCCCCC1)CN1CCCC1=O` (configuration not stated): the double positive events worked out at 16.5% and the response (vesicle binding) is 372% (inactive).
The like results for `COC(=O)C1=CO[C@@H](O[C@@H]2O[C@H](CO)[C@@H](O)[C@H](O)[C@H]2O)C2C1C[C@H](O)[C@@H]2C` (some centres not stated) were, in that order, 33.1% and 220% (inactive).
As for `Cn1nnc(NC(=S)NC(=O)c2ccccc2)n1`, the double positive events is 30.5% and the response (vesicle binding) was 556% (inactive).
Take `COc1ccc(OC)c(C(c2nnnn2C(C)(C)C)N2CCc3ccccc3C2)c1` (configuration not stated): the double positive events was 55.6% and the response (vesicle binding) was 342% (inactive).
For `COc1cc(/C=C/C(=O)N2CCc3ccccc3C2)cc(OC)c1OC`, the double positive events was found to be 39.9% and the response (vesicle binding) was 216% (inactive).
As for `CS(=O)(=O)N(CC(=O)Nc1ccc(F)cc1F)c1cccc([N+](=O)[O-])c1`, the double positive events came to 31.4% and the response (vesicle binding) was 763% (inactive).
As for `CC(C)N1CCC(NC(=O)Nc2ccccc2)CC1`, the double positive events is 60.7% and the response (vesicle binding) is 257% (inactive).
Take `COc1ccccc1CNC(=O)c1ccc(N(C)S(=O)(=O)c2ccc(C)cc2)cc1`: the double positive events came out at 2% and the response (vesicle binding) is 94% (inactive).
As for `CCCN=C1NC(=O)C(CC(=O)NCCc2ccc(OC)c(OC)c2)S1` (configuration not stated), the double positive events worked out at 39.4% and the response (vesicle binding) is 112% (inactive).
As for `COc1ccc(CN(C)C(=S)Nc2ccc(Cl)cc2Cl)cc1`, the double positive events was 9.4% and the response (vesicle binding) was 367% (inactive).
On to `CC(=O)Nc1ccc(S(=O)(=O)Oc2ccc(Br)cc2C(=S)N2CCOCC2)cc1`, for which the double positive events was 35.8% and the response (vesicle binding) is 429% (inactive).
As for `CCc1cccc2c3c([nH]c12)C(CC)(CC(=O)O)OCC3` (configuration not stated), the double positive events came to 14.8% and the response (vesicle binding) is 487% (inactive).
With `COc1ccc(/C=C(/NC(=O)c2ccccc2)C(=O)Nc2cccc(C(=O)O)c2)cc1`, the double positive events was found to be 39.2% and the response (vesicle binding) is 259% (inactive).
The like results for `Cc1ccc(S(=O)(=O)NCCC(=O)NC2CCN(Cc3ccccc3)CC2)cc1` were, in that order, 42.6% and 256% (inactive).
As for `C/C=C/c1ccc(OCC(=O)NNC(=O)CN(C)S(=O)(=O)c2ccc(C)cc2)c(OC)c1`, the double positive events turned out to be 47.4% and the response (vesicle binding) is 180% (inactive).
The like results for `CNC(=O)c1nnn(-c2ccccc2)c1C(=O)NC` were, in that order, 57.6% and 329% (inactive).
Take `Cc1nn(CCOc2ccc(Br)cc2)c(C)c1[N+](=O)[O-]`: the double positive events is 61.8% and the response (vesicle binding) is 447% (inactive).
The like results for `CC(Oc1ccc(Br)cc1)C(=O)NCC(c1ccco1)N1CCCCC1` (configuration not stated) were, in that order, 51.4% and 336% (inactive).
On to `Cc1cccc(C(=O)NCc2nnc(SC(C)C(=O)Nc3nnc(C)s3)n2C)c1` (configuration not stated), for which the double positive events was determined as 13.6% and the response (vesicle binding) was 258% (inactive).
Take `CC(Oc1ccccc1)C(=O)Nc1c2c(nn1-c1ccccc1)CS(=O)C2` (configuration not stated): the double positive events came to 7.9% and the response (vesicle binding) was 237% (inactive).
For `CS(=O)(=O)c1ccc(C(=O)NNC(=O)c2cccs2)cc1`, the double positive events came to 52.2% and the response (vesicle binding) is 322% (inactive).
On to `Cc1c(Br)c([N+](=O)[O-])nn1CC(=O)N1CCN(Cc2ccccc2)CC1`, for which the double positive events was 63% and the response (vesicle binding) is 210% (inactive).
For `O=C1CC(Sc2ncn[nH]2)C(=O)N1c1ccccc1` (configuration not stated), the double positive events worked out at 46.5% and the response (vesicle binding) was 391% (inactive).
With `CCN1CCN(C(=O)C2CCN(S(=O)(=O)c3cc(Cl)ccc3Cl)CC2)CC1`, the double positive events is 29.3% and the response (vesicle binding) was 223% (inactive).
